Measurements pooled from the literature.
Compare with care: the assays were run in different laboratories.

SMILES | species | medium | route | dose | notes | measurement | result
CN(C)C(=O)c1cc2cnc(Nc3ccc(-c4ccc5c(=O)cc(N6CCOCC6)oc5c4)cc3)nc2n1C1CCCC1.Cl | BALB/c mouse | plasma | oral | 20 mg/kg | – | Tmax | 54 min
COc1ccc(-c2c(Nc3ccccn3)[nH]c3c(C4=CCCCC4)c(-c4ccccc4)nn3c2=O)cc1 | human | plasma | oral | 400 mg once daily | multiple doses, patients | Cmax | 3200 ng/mL
Cc1cc(-c2nccc3c2ccn3CC(=O)Nc2ccc(-c3cnccn3)cn2)ccn1 | human | plasma | oral | 40 mg | single dose | Cmax | 0.345 µM
COCC(=O)N1CCC[C@H](C(=O)NCc2nc(-c3ccc(C#N)cc3)cs2)C1 | – | Caco-2 | – | – | – | efflux ratio | 2.2
CC(C)n1c(C2CCNCC2)nc2c([N+](=O)[O-])c(Br)c(Br)cc21 | human | plasma | oral | 75 mg | patients | Cmax | 60.5 ng/mL
O=C(COc1ccc(Cl)cc1)NC12CC(c3nnc([C@H]4C[C@@H](OC(F)(F)F)C4)o3)(C1)C2 | human | plasma | oral | 200 mg | multiple doses, once daily, steady state, healthy volunteers | Cmax | 16.2 µM
COc1ccc2c(c1)CN(C(=O)CCN1CCC(Cc3ccccc3)CC1)CC[S@@+]2[O-] | male human | plasma | intravenous | 0.15 mg/kg | healthy volunteers | Cmax | 349 ng/mL
CCOCC(=O)N1CCC[C@H](C(=O)NCc2nc(-c3ccc(C)nc3)cs2)C1 | – | Caco-2 | – | – | – | efflux ratio | 3.8
